Structures are written as SMILES. The source made the active and inactive calls. The calls are words filed in the database; no cut-off is given here.

Results on 5 compounds are retold here after ChEMBL document CHEMBL1649361, “Pyridone and tetramic acid alkaloids from the spider pathogenic fungus Torrubiella sp. BCC 2165” (J Nat Prod, 2010).

Test [1] has as its system MCF7. Kind of test: Cytotoxicity against human MCF7 cells by resazurin microplate assay. The class given is functional, cell-based. Put shortly: (§1)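 Resazurin microplate assay on human cancer lines: KB (oral epidermoid carcinoma), MCF-7 (breast cancer) and NCI-H187 (small-cell lung cancer). IC50 values were read from the assay, with doxorubicin hydrochloride as the reference standard.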
(In general: The colour change of resazurin is a common sign of viable cells or microbes.)

The subject of a further test is NCI-H187. Briefly: Cytotoxicity against human NCI-H187 cells by resazurin microplate assay. The class given is functional, cell-based. Put shortly:
as §1

Test [2] concerns KB. Kind of test: Cytotoxicity against human KB cells by resazurin microplate assay. In kind it is functional, cell-based. Summed up:
as §1

A further test has as its system Plasmodium falciparum. Kind of test: Antimalarial activity against multidrug-resistant Plasmodium falciparum K1 by microculture radioisotope technique. In kind it is functional, organism-based.
Test [3] relates to KB. Kind of test: Cytotoxicity against human KB cells at 50 ug/ml by resazurin microplate assay. The class given is functional, cell-based. Put shortly: (§2)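 Single-concentration test at 50 µg/mL (119 µM) by resazurin microplate assay on human KB (oral epidermoid carcinoma) or MCF-7 (breast cancer) cells, with doxorubicin hydrochloride as the reference standard.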
The next test has as its system Vero. Kind of test: Cytotoxicity against african freen monkey Vero cells by green fluorescent protein microplate assay. As to conditions: Chlorocebus sabaeus.
For test [4], the system named is Mycobacterium tuberculosis. Kind of test: Antimycobacterial activity against Mycobacterium tuberculosis H37Ra by GFPMA assay. In kind it is functional, organism-based.
Test [5] concerns MCF7. Kind of test: Cytotoxicity against human MCF7 cells at 50 ug/ml by resazurin microplate assay. In kind it is functional, cell-based. Summed up:
as §2

`CCC(/C=C/C=C/C=C/C(=O)c1c(O)c([C@]2(O)CC[C@@H](O)CC2)c[nH]c1=O)CO` (stereo not given in full): the outcome in the test on MCF7 [1], in the test with NCI-H187 and in the test on KB [2] was inactive.
One may read the IC50 as the midpoint of a concentration-inhibition curve. In the test on Plasmodium falciparum, `C[C@H]1[C@@H](O)O[C@@H]2O[C@@]3(C)CC[C@H]4[C@H](C)CC[C@@H]1[C@@]24OO3` [ARTENIMOL] yielded an IC50 of 0.004 µM.
As for `COc1cccc2c1C(=O)c1c(O)c3c(c(O)c1C2=O)C[C@@](O)(C(=O)CO)C[C@@H]3O[C@H]1C[C@H](N)[C@H](O)[C@H](C)O1` [DOXORUBICIN], the results for the IC50 in the test on NCI-H187 and in the test with KB [2] were 0.098 µM and 0.37 µM, respectively.
On to `CCC(/C=C/C=C/C=C/C(=O)c1c(O)c([C@]2(O)CC[C@@H](O)CC2)cn(O)c1=O)CO` (stereo not given in full) [TORRUBIELLONE A], for which the results for the half-inhibitory concentration (IC50) with NCI-H187, with Plasmodium falciparum and with Vero were 69 µM, 8.1 µM and 87 µM, respectively. Besides, the outcome (with KB [3]; in test [4]; with MCF7 [5]) was inactive.
Take `CCC(/C=C/C=C/C=C/C(O)=C1\C(=O)NC(Cc2ccc(O)cc2)C1=O)CO` (stereo not given) [TORRUBIELLONE D]: the outcome with MCF7 [1] and with NCI-H187 was inactive. Inhibition with KB [2] was half-maximal at 44 µM (IC50).
